The RNAGym collection of RNA variant scans (doi:10.1038/s41586-018-0170-7)

B1: tRNA (parent)
chain: GUUCCGUUGGCGUAAUGGUAACGCGUCUCCCUCCUAAGGAGAAGACUGCGGGUUCGAGUCCCGUACGGAACG

Variants of: B1
Assay: yeast fitness, log relative to wild type (ln ratio); higher = fitter; tRNA-Arg(CCU), competitive growth, 37 C, 1 M NaCl
Summary of the method: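 Variants were counted by 125 bp paired-end Illumina sequencing after pools of a combinatorial tRNA-Arg(CCU) library, held on a HIS3 centromeric plasmid in BY4742 lacking the chromosomal gene, grew ~6.5 generations (~26.5 h) in SC-HIS 1M NaCl at 37 °C. Each genotype's fitness is the natural log of its generations relative to the wild type's. Generations were OD-scaled log2 output/input frequencies, inverse-variance weighted over replicates.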

| Variant | yeast fitness (ln) |
| --- | --- |
| AGUCCUUUGGCGUAAUGGUAACGCGUCUCCCUCCUAAGGAGACGAUUGCGGGUUCGAGUCCCGUAAGGAGUG [G1A U2G G6U A43C C46U C66A A70G C71U] | -0.153 |
| GGUCCGUUGGCGUAAUGGUAACGCGUCUCCCUCCUAAGGAGAAGAUUGCGGGUUCGAGUCCCGUACGGAUUG [U2G C46U A70U C71U] | -0.0115 |
| GGUCCAUUGGCGUAAUGGUAACGCGUUUCCCUCCUAAGGAGAAGACUGCGGGUUCGAGUCCCGUACGGGACG [U2G G6A C27U A69G] | -0.24 |
| GUUCCAUUGGCGUAAUGGUAACGCGUUUCCCUCCUAAGGAGAAGAUUGCGGGUUCGAGUCCCGUAUGGAUUG [G6A C27U C46U C66U A70U C71U] | -0.237 |
| GGUCCGUUGGCGUAAUGGUAACGCGUUUCCCUCCUAAGGAGAAGAUUGCGGGUUCGAGUCCCGUAUGGAGCG [U2G C27U C46U C66U A70G] | -0.117 |
| GCUCCAUUGGCGUAAUGGUAACGCGUUUCCCUCCUAAGGAGACGACUGCGGGUUCGAGUCCCGUAUGGGAUG [U2C G6A C27U A43C C66U A69G C71U] | -0.35 |
| GUUCCUUUGGCGUAAUGGUAACGCGUCUCCCUCCUAAGGAGAAGAUUGCGGGUUCGAGUCCCGUAAGGAGUG [G6U C46U C66A A70G C71U] | -0.15 |
| GGUCCGUUGGCGUAAUGGUAACGCGUUUCCCUCCUAAGGAGAAGAUUGCGGGUUCGAGUCCCGUACGGGACG [U2G C27U C46U A69G] | -0.0724 |
| GCUCCGUUGGCGUAAUGGUAACGCGUUUCCCUCCUAAGGAGAAGACUGCGGGUUCGAGUCCCGUAUGGGUCG [U2C C27U C66U A69G A70U] | -0.188 |
| GGUCCAUUGGCGUAAUGGUAACGCGUCUCCCUCCUAAGGAGAAGAUUGCGGGUUCGAGUCCCGUAAGGAUUG [U2G G6A C46U C66A A70U C71U] | -0.106 |
| AUUCCGUUGGCGUAAUGGUAACGCGUCUCCCUCCUAAGGAGAAGACUGCGGGUUCGAGUCCCGUAAGGGGUG [G1A C66A A69G A70G C71U] | -0.158 |
| AGUCCGUUGGCGUAAUGGUAACGCGUUUCCCUCCUAAGGAGACGACUGCGGGUUCGAGUCCCGUAUGGGGCG [G1A U2G C27U A43C C66U A69G A70G] | -0.492 |
| AUUCCGUUGGCGUAAUGGUAACGCGUCUCCCUCCUAAGGAGAAGAUUGCGGGUUCGAGUCCCGUACGGAAUG [G1A C46U C71U] | -0.01 |
| GCUCCAUUGGCGUAAUGGUAACGCGUCUCCCUCCUAAGGAGAAGAUUGCGGGUUCGAGUCCCGUACGGGGCG [U2C G6A C46U A69G A70G] | -0.0375 |
| AUUCCGUUGGCGUAAUGGUAACGCGUUUCCCUCCUAAGGAGACGACUGCGGGUUCGAGUCCCGUAAGGGGCG [G1A C27U A43C C66A A69G A70G] | -0.279 |
| GCUCCAUUGGCGUAAUGGUAACGCGUUUCCCUCCUAAGGAGAAGACUGCGGGUUCGAGUCCCGUAUGGGGUG [U2C G6A C27U C66U A69G A70G C71U] | -0.0741 |
| AGUCCAUUGGCGUAAUGGUAACGCGUUUCCCUCCUAAGGAGACGAUUGCGGGUUCGAGUCCCGUACGGAGCG [G1A U2G G6A C27U A43C C46U A70G] | -0.224 |
| GGUCCAUUGGCGUAAUGGUAACGCGUCUCCCUCCUAAGGAGAAGAUUGCGGGUUCGAGUCCCGUACGGGUUG [U2G G6A C46U A69G A70U C71U] | -0.272 |
| ACUCCGUUGGCGUAAUGGUAACGCGUCUCCCUCCUAAGGAGAAGACUGCGGGUUCGAGUCCCGUACGGAGCG [G1A U2C A70G] | -0.0111 |

| Variant | yeast fitness (ln) |
| --- | --- |
| AUUCCUUUGGCGUAAUGGUAACGCGUUUCCCUCCUAAGGAGAAGAUUGCGGGUUCGAGUCCCGUACGGGGUG [G1A G6U C27U C46U A69G A70G C71U] | -0.335 |
| AUUCCGUUGGCGUAAUGGUAACGCGUUUCCCUCCUAAGGAGACGACUGCGGGUUCGAGUCCCGUACGGAAUG [G1A C27U A43C C71U] | -0.0801 |
| GGUCCGUUGGCGUAAUGGUAACGCGUUUCCCUCCUAAGGAGAAGACUGCGGGUUCGAGUCCCGUACGGAUUG [U2G C27U A70U C71U] | -0.0745 |
| GGUCCAUUGGCGUAAUGGUAACGCGUCUCCCUCCUAAGGAGACGACUGCGGGUUCGAGUCCCGUAUGGGUCG [U2G G6A A43C C66U A69G A70U] | -0.235 |
| ACUCCAUUGGCGUAAUGGUAACGCGUUUCCCUCCUAAGGAGACGAUUGCGGGUUCGAGUCCCGUACGGAUCG [G1A U2C G6A C27U A43C C46U A70U] | -0.125 |
| GCUCCUUUGGCGUAAUGGUAACGCGUCUCCCUCCUAAGGAGAAGACUGCGGGUUCGAGUCCCGUACGGAGUG [U2C G6U A70G C71U] | -0.0899 |
| AUUCCAUUGGCGUAAUGGUAACGCGUCUCCCUCCUAAGGAGAAGAUUGCGGGUUCGAGUCCCGUACGGAAUG [G1A G6A C46U C71U] | -0.109 |
| GUUCCUUUGGCGUAAUGGUAACGCGUCUCCCUCCUAAGGAGAAGACUGCGGGUUCGAGUCCCGUAUGGAAUG [G6U C66U C71U] | -0.639 |
| GUUCCUUUGGCGUAAUGGUAACGCGUCUCCCUCCUAAGGAGAAGAUUGCGGGUUCGAGUCCCGUAUGGAGCG [G6U C46U C66U A70G] | -0.153 |
| ACUCCUUUGGCGUAAUGGUAACGCGUCUCCCUCCUAAGGAGACGACUGCGGGUUCGAGUCCCGUAAGGAGUG [G1A U2C G6U A43C C66A A70G C71U] | -0.0204 |
| ACUCCGUUGGCGUAAUGGUAACGCGUUUCCCUCCUAAGGAGAAGAUUGCGGGUUCGAGUCCCGUACGGAUUG [G1A U2C C27U C46U A70U C71U] | -0.155 |
| GCUCCAUUGGCGUAAUGGUAACGCGUUUCCCUCCUAAGGAGACGAUUGCGGGUUCGAGUCCCGUAAGGAUUG [U2C G6A C27U A43C C46U C66A A70U C71U] | -0.268 |
| GCUCCGUUGGCGUAAUGGUAACGCGUCUCCCUCCUAAGGAGACGACUGCGGGUUCGAGUCCCGUACGGAUUG [U2C A43C A70U C71U] | -0.102 |
| AUUCCAUUGGCGUAAUGGUAACGCGUUUCCCUCCUAAGGAGAAGACUGCGGGUUCGAGUCCCGUAUGGGUCG [G1A G6A C27U C66U A69G A70U] | -0.324 |
| GGUCCGUUGGCGUAAUGGUAACGCGUCUCCCUCCUAAGGAGAAGACUGCGGGUUCGAGUCCCGUAAGGGGCG [U2G C66A A69G A70G] | -0.148 |
| ACUCCGUUGGCGUAAUGGUAACGCGUCUCCCUCCUAAGGAGAAGAUUGCGGGUUCGAGUCCCGUAAGGAUCG [G1A U2C C46U C66A A70U] | -0.0262 |
| ACUCCGUUGGCGUAAUGGUAACGCGUUUCCCUCCUAAGGAGAAGACUGCGGGUUCGAGUCCCGUACGGGUUG [G1A U2C C27U A69G A70U C71U] | -0.351 |
| GGUCCAUUGGCGUAAUGGUAACGCGUUUCCCUCCUAAGGAGACGACUGCGGGUUCGAGUCCCGUACGGAGUG [U2G G6A C27U A43C A70G C71U] | -0.221 |
| AUUCCUUUGGCGUAAUGGUAACGCGUCUCCCUCCUAAGGAGAAGAUUGCGGGUUCGAGUCCCGUAUGGAGUG [G1A G6U C46U C66U A70G C71U] | -0.277 |
